PP1 counter: counter-screen for PP5 inhibitors: inhibitors of human PP1-alpha; P62136; purified PP1alpha, OMFP fluorescence; inhibition, % at 6.7 µM; 320,000 tested, 0.9% active; AID 2235;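 active = inhibition above the mean inhibition of all tested compounds plus 3 SD, computed separately for each screening campaign, cut at about 15% in these data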
Target sequence (P62136 whole entry, looked up): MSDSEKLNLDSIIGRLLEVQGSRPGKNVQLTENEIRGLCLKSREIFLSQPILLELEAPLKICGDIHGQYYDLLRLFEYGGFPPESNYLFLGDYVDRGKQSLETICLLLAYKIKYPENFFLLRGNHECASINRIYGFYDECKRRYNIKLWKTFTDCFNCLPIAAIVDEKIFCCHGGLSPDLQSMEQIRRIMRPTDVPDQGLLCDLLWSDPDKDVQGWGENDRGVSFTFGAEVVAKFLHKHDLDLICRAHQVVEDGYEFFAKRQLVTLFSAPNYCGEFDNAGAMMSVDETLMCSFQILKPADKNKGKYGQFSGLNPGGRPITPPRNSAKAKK
PREPL inh: inhibits the human prolyl oligopeptidase-like enzyme. recombinant PREPL, fluorescence polarization activity-based probe. inhibition, % at 5.96 µM. 320,000 tested, 0.68% active. AID 2751;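 note: 0% = enzyme with DMSO and 100% = wells lacking enzyme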
UBC13 inh: inhibitors of human UBC13 polyubiquitin chain formation; 330,000 tested, 0.47% active; inhibition, % at 20 µM; P61088; TR-FRET; in the data active = inhibition above about 45%, passing the limit was not always enough; inconclusive = no clear call, values can overlap the other calls
Target sequence (P61088 whole entry, looked up): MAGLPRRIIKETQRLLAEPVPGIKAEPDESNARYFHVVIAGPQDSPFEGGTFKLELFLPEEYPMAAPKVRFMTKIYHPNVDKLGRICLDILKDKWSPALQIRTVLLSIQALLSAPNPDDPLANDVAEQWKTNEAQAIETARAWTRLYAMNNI
PP5 inh: inhibitors of human protein phosphatase 5 (PP5) | purified PP5c, OMFP substrate fluorescence | AID 1987 | 320,000 tested, 0.18% active | inhibition, % at 6.7 µM;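 active = inhibition above the campaign's mean inhibition across all tested compounds plus 3 SD, cut at about 9.5% in these data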;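 note: 0% = DMSO only and 100% = 100 µM cantharidin control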
Fh CTSL1 inh: cathepsin L1 inhibition, PFM18AAP counter-screen | recombinant F. hepatica cathepsin L1, Z-Leu-Arg-MCA fluorescence | 300,000 tested, 0.49% active | inhibition, % at 5.96 µM | AID 1906;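 active = inhibition above the mean of all tested compounds plus 3 SD, set per screening campaign, cut at about 17% in these data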;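 note: 0% = plate median of test compound wells and 100% = 1 µM Z-Phe-Ala-diazomethylketone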
UCH37 DUB inh: inhibitors of human deubiquitinating enzyme UCH37; purified proteasome/UCH37, Ub-AMC cleavage fluorescence; inhibition, % (test concentration not listed); 330,000 tested, 0.33% active; AID 588478;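 active = mean inhibition over replicate wells above about 20%, limit read from the data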;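 note: 0% = compound-free wells with enzyme and 100% = wells lacking proteasome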
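system = Proteasome-associated human UCH37 deubiquitinase | amount = 0.15 nM proteasome as dispensed | medium = pH 7.4 Tris-HCl (50 mM) with ovalbumin, ATP-MgCl2, DTT | incubation = 30 min preincubation with enzyme, 25 min cleavage at room temperature | detection = AMC fluorescence 355/460 nm | read-out basis = percent inhibition | controls = no-proteasome and no-compound wells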
PREPL inh cf: confirmation of human PREPL enzyme inhibitors; shares compounds with PREPL inh; recombinant PREPL, fluorescence polarization activity probe; inhibition, % at 5.96 µM; 2,000 tested, 67% active; AID 2803;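 note: 0% = protein with DMSO and 100% = wells lacking protein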
Casp3 counter: counter-screen for UBC13 inhibitors: human caspase-3 inhibition; Recombinant caspase-3, Caspase-Glo 3/7 luminescence, 60 min; inhibition, % at 20 µM; AID 488856; shares compounds with UBC13 inh; 1,400 tested, 4% active;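 active = mean inhibition across replicates above about 26%, limit read from the data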;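 note: plate controls were DMSO with caspase-3 for no effect and DMSO wells lacking enzyme for full effect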
Target sequence (P42574 whole entry, looked up): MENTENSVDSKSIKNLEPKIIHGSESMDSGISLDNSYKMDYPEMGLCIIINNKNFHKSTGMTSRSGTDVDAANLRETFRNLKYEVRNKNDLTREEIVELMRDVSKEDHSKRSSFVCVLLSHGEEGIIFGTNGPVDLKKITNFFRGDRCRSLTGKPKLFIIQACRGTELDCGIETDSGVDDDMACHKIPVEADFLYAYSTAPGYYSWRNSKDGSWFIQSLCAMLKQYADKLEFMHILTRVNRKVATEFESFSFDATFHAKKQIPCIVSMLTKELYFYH
UBC13 confirm: confirmation of human UBC13 polyubiquitin inhibitors; shares compounds with UBC13 inh; UBC13 polyubiquitination, TR-FRET, biochemical; inhibition, % at 10 µM; 1,400 tested, 68% active; AID 488859; in the data active = inhibition above about 45%; inconclusive = no clear call, values can overlap the other calls
UCH37 confirm: UCH37 Ub-AMC cleavage inhibition, confirmed; shares compounds with UCH37 DUB inh; Proteasome-bound UCH37, Ub-AMC cleavage fluorescence; inhibition, % at 20 µM; 480 tested, 27% active; AID 624100;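 active = average inhibition over replicates above about 50%, so the earlier screening hit is confirmed, limit read from the data; inactive = the rest, counted as false positives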;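 note: based on cleavage rate fitted by regression over a 30 min kinetic read; 0% = proteasome plus Ub-AMC and 100% = Ub-AMC without proteasome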
* marks the source's active call; other numbers are inactive results; ? = inconclusive; nt = not tested or not shown; ! = not active in a repeat. The list is not random: actives were taken first. Their share in the collection is about 2.3%. Cut-off read from the data, not from the text of the source, unless noted: active = inhibition above about 43%; inactive = the rest.

SMILES	PP1 counter	PREPL inh	UBC13 inh	PP5 inh	Fh CTSL1 inh	UCH37 DUB inh	PREPL inh cf	others
COc1cccc(-n2c(=S)[nH]c3ccccc3c2=O)c1	0.7	-2.2	16.8	2.1	-0.9	7.2	nt
Cc1ccc(C(=O)N/C(=C\c2ccc(C(C)C)cc2)C(=O)NCCCN2CCOCC2)cc1	-2.7	2.6	1.7	0.0	6.8	3.0	nt
O=c1cc(C(F)(F)F)c2cc3c4c(c2o1)CCCN4CCC3	-17.7	55.6*	-1.5	-6.9	2.5	-9.0	55.0*
CCC1(CC)C(=O)NC(=O)N(CCc2ccccn2)C1=O	nt	nt	nt	nt	nt	1.3	nt
ClCCN1CCN(c2ccnc3cc(Cl)ccc23)CC1	4.0	19.8	62.0*	3.4	2.8	6.8	nt	Casp3 counter=-2.0;UBC13 confirm=89.6*
C1=C(c2c[nH]c3ccccc23)CCNC1	3.3	61.6*	96.2*	1.4	-3.1	nt	63.1*
COC[C@]12CN(C)C3C4[C@H](OC)C1C3([C@@H](OC)C[C@H]2O)[C@@H]1C[C@@]2(O)[C@H](OC(=O)c3ccccc3)[C@@H]1[C@]4(OC(C)=O)[C@@H](O)[C@@H]2OC	nt	nt	nt	nt	nt	0.2	nt
CC1=NCCc2c1[nH]c1ccccc21	9.5	57.1*	7.9	0.6	7.7	-22.4	26.6
Cc1ccc2[nH]c(=S)n(-c3cccnc3)c(=O)c2c1	-3.1	11.8	49.7*	-0.6	-1.4	4.6	nt	Casp3 counter=-2.2;UBC13 confirm=?
Cc1cccc(N2CCc3c2nc2ccccc2c3N)c1	1.9	29.4	61.5*!	0.6	0.6	-353.1	nt	Casp3 counter=0.4;UBC13 confirm=46.9*
O=C(c1ccco1)N1CCN(S(=O)(=O)c2cccc([N+](=O)[O-])c2)CC1	-3.0	2.0	-4.2	-2.2	-2.1	0.2	nt
O=C(c1ccc2c(c1)N(Cc1ccc(F)cc1)CCS2)N1CCC2(CC1)OCCO2	4.0	66.5*	17.7	-0.7	1.2	-128.3	63.4*
Cc1ccnc(-n2c(C)nc3ccccc3c2=O)c1	-0.6	10.6	-16.0	1.3	2.0	1.8	nt
CCCCCCN1CCN(c2ccc(Cl)cc2)CC1	-1.2	14.5	-5.4	3.4	-0.5	4.8	nt
CN1[C@@H]2CC[C@H]1CC(OC1c3ccccc3CCc3ccccc31)C2 (some centres not stated)	4.5	22.1	57.8*	0.1	-1.1	-1.7	nt	Casp3 counter=-2.2;UBC13 confirm=36.7
C=CCn1c(O)c(C(CC)=NCCc2ccccc2)c(=O)[nH]c1=O	3.4	19.2	-2.3	0.2	4.5	3.4	nt
O=c1c2cc(Br)ccc2[nH]c(=S)n1-c1ccccc1	8.0	2.6	46.5*	1.3	-1.1	-0.3	nt	Casp3 counter=-3.5;UBC13 confirm=?
O=C(COc1ccccc1)N1CCN(C/C=C/c2ccccc2)CC1	3.1	-16.4	8.8	-1.3	-3.2	0.7	nt
Cc1cc(N(CCCl)CCCl)ccc1C=NN=C(N)c1cnccn1	nt	nt	nt	nt	nt	5.0	nt
Cc1ccc(CN2CCSc3ccc(C(=O)N4CCC5(CC4)OCCO5)cc32)cc1	0.8	81.9*	15.1	1.1	-1.4	-102.1	74.1*
C=CCn1c(O)c(C(CC)=NCCc2c[nH]c3ccccc23)c(=O)[nH]c1=O	-3.7	48.8*	11.1	-1.6	1.2	5.2	52.4*
CCCCCC[N+](=O)[O-]	-1.8	1.1	4.1	1.2	nt	-2.2	nt
CCOc1cccc(=NC2CCCCC2)c2c(C)n(C)c(C)c12	0.2	48.5*	-133.4	-0.9	3.3	11.6	49.7*
CC(C)(C)c1ccc(C(=O)OCC(=O)N2CCC(c3ccccc3)=N2)cc1	0.6	23.0	-0.7	1.8	nt	2.1	nt
COc1ccc(C2C3=C(CC(C)(C)CC3=O)Oc3ncn4nc(-c5ccccc5)nc4c32)cc1 (configuration not stated)	nt	nt	nt	nt	nt	4.1	nt
SMILES	PP1 counter	PREPL inh	UBC13 inh	PP5 inh	Fh CTSL1 inh	UCH37 DUB inh	PREPL inh cf	others
CN1CCN(CCCN2c3ccccc3Sc3ccc(Cl)cc32)CC1	9.1	63.1*	96.9*	2.4	1.6	0.9	55.5*	Casp3 counter=0.8;UBC13 confirm=99.0*
COC(=O)C1=C(c2ccc(F)cc2OCc2ccccc2)C[C@@H]2CC[C@H]1N2C(=O)NC1CCN(Cc2ccccc2)CC1	6.7	27.2	51.3*	2.2	nt	2.3	nt	Casp3 counter=-2.6;UBC13 confirm=37.7
COc1ccc2c(c1)c(CCN)c(C)n2Cc1ccccc1	2.5	44.5*	14.6	-0.8	1.3	2.4	42.0
NCCc1ccc(OCc2ccccc2)c(OCc2ccccc2)c1	2.6	8.8	60.1*	0.8	nt	2.6	nt	Casp3 counter=0.3;UBC13 confirm=59.4*
Cn1ncnc2c(=O)n(C)c(=O)nc1-2	38.4*	44.4*	-59.9	13.0*	110.8*	99.9*	53.7*	UCH37 confirm=99.8*
COC(=O)C1=C(c2ccc(F)cc2OCc2ccccc2)C[C@@H]2CC[C@H]1N2C(=O)NCc1ccccc1	11.8	14.0	0.0	3.0	nt	2.5	nt
C(=NNC1=NCCCCC1)c1c[nH]c2ccccc12	nt	nt	nt	nt	nt	11.5	nt
CCCCCCCCCCCCCCCC[N+](C)(C)C	13.7	26.0	89.9*	0.7	2.0	15.5	nt	Casp3 counter=7.5;UBC13 confirm=84.4*
C=C[C@@H]1C[C@@]1(C)[C@@H](NP(=O)(c1ccccc1)c1ccccc1)c1ccccc1	3.9	48.4*	10.5	-0.9	3.0	1.9	48.1*
CC(=O)N/C(=C\c1ccccc1)C(=O)OC(C)C(=O)c1ccccc1 (configuration not stated)	-6.6	3.1	2.1	-0.3	2.2	1.7	nt
C[n+]1c(-c2ccccc2)c2cc(N)ccc2c2ccc(N)cc21	8.1	141.9*	-186.2	1.9	31.1*	6.5	123.5*
C[C@H]1CCCC=C[C@@H]2C[C@H](O)C[C@H]2[C@H](O)C=CC(=O)O1	nt	nt	nt	nt	nt	4.7	nt
NNC(=O)CN1C(=O)CN=C(c2ccccc2)c2cc(Br)ccc21	-6.1	18.8	1.2	2.0	-0.6	nt	nt
COc1ccccc1NC(=O)CN(Cc1ccccc1)S(C)(=O)=O	-0.6	-6.1	4.7	-2.4	-2.9	0.9	nt
CCN(CC)c1ccc(C=Nc2sc3c(c2C#N)C2CCN3CC2)c(O)c1	nt	nt	nt	nt	nt	8.3	nt
COc1ccc(O)c2c(=O)c3c(OC)cc4c(c3oc12)C1C=COC1O4 (configuration not stated)	0.8	13.3	nt	1.8	0.2	2.7	nt	Casp3 counter=-4.0
CNC(=O)Oc1cccc(-c2cn3cc(OC(=O)NC)ccc3n2)c1	-0.4	3.5	nt	2.7	-0.2	-48.6	nt

Source: PubChem BioAssay
